Measurements from ChEMBL document CHEMBL1133684, “Novel cannabinol probes for CB1 and CB2 cannabinoid receptors” (J Med Chem, 2000).

Columns and labels:
Cannabinoid receptor 1 [1] = target: T1, Cannabinoid receptor 1 (Homo sapiens, UniProt P21554); assay: Binding affinity was determined for Cannabinoid receptor 1
Cannabinoid receptor 2 [2] = target: T2, Cannabinoid receptor 2 (Homo sapiens, UniProt P34972); assay: Binding affinity was determined for Cannabinoid receptor 2
Summary of the method: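 Radioligand displacement on P2 membrane preparations, filtration method. Test compounds kept as 1 mg/mL stocks in absolute ethanol at -20 °C.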

[3] = target: Cannabinoid receptor (Homo sapiens) (UniProt P34972+P21554); assay: Ratio of Ki of CB1 receptor to that of CB2 receptor; type: protein assay
Cannabinoid receptor 1 [4] = target: T1, Cannabinoid receptor 1; assay: Compound was tested for inhibition of Adenylyl cyclase in cannabinoid receptor 1 (CB1).
Cannabinoid receptor 2 [5] = target: T2, Cannabinoid receptor 2; assay: Binding affinity was determined for cannabinoid receptor 2
Summary of the method: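 Radioligand displacement on P2 membrane preparations, filtration method. Test compounds kept as 1 mg/mL stocks in absolute ethanol at -20 °C. Displacement curves came from incubating the drugs with 1 nM [³H][…].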

T2 sequence (P34972 whole entry): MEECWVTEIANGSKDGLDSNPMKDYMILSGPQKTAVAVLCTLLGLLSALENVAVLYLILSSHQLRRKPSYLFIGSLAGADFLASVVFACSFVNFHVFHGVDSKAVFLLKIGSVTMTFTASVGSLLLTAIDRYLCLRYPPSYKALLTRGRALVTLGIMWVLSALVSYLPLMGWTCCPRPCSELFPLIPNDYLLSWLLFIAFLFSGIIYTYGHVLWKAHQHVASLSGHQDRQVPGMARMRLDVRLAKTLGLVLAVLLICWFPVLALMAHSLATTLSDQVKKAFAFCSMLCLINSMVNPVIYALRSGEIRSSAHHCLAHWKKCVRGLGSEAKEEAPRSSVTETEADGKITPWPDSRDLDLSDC
Sequence of Cannabinoid receptor (Homo sapiens) (P21554 whole entry, looked up): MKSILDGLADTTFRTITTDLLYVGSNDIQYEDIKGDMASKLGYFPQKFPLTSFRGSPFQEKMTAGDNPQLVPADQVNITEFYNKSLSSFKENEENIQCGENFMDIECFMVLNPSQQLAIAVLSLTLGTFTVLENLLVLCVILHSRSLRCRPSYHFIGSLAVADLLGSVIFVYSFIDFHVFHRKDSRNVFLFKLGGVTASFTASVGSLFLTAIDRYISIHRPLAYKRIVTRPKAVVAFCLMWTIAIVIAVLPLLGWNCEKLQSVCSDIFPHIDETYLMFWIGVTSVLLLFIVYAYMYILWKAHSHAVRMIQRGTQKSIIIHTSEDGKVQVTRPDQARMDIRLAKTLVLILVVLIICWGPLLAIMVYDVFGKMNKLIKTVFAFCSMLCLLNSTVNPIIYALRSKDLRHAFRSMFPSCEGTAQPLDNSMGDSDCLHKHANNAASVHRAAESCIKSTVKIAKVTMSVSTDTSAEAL
Sequence of Cannabinoid receptor (Homo sapiens) (P34972 whole entry, looked up): as the sequence (P34972 whole entry) above
T1 sequence (P21554 whole entry): as the sequence (P21554 whole entry, looked up) above

Row | SMILES | Ki (Cannabinoid receptor 1 [1]) [nM] | Ki (Cannabinoid receptor 2 [2]) [nM] | Ratio [3] | Ki (Cannabinoid receptor 1 [4]) [nM] | Ki (Cannabinoid receptor 2 [5]) [nM]
1 | CCCCCCC(C)(C)c1cc(OC)c2c(c1)OC(C)(C)c1ccc(C(=O)OC(C)C)cc1-2 | > 10000 | > 10000 | – | – | –
2 | CCCCCCC(C)(C)c1cc(O)c2c(c1)OC(C)(C)c1ccc(CO)cc1-2 | 0.1 | – | 0.5 | – | –
3 | CCCCCCC(C)(C)c1cc(OC)c2c(c1)OC(C)(C)c1ccc(C(=O)OC)cc1-2 | > 10000 | 529 | > 18.9 | – | –
4 | CCCCCCC(C)(C)c1cc(O)c2c(c1)OC(C)(C)c1ccc(C(=O)OC)cc1-2 | 14 | 3.8 | 3.7 | – | –
5 | CCCCCCC(C)(C)c1ccc(-c2cc(C)ccc2C(C)C)c(O)c1 | 33 | – | 10 | – | –
6 | CCCC(C)(C)c1ccc(-c2cc(C)ccc2C(C)C)c(O)c1 | 875 | – | 7.7 | – | –
7 | CCCCCCC(C)(C)c1cc(OC)c2c(c1)OC(C)(C)c1ccc(C(=O)OCCC)cc1-2 | 1730 | 214 | 8.1 | – | –
8 | CCCCCCC(C)(C)c1ccc2c(c1)OC(C)(C)c1ccc(CO)cc1-2 | 2 | 1 | 2 | – | –
9 | CCCCCCOC(=O)c1ccc2c(c1)-c1c(OC)cc(C(C)(C)CCCCCC)cc1OC2(C)C | > 10000 | > 10000 | – | – | –
10 | CCCC(C)(C)c1ccc2c(c1)OC(C)(C)c1ccc(C(=O)OC)cc1-2 | > 10000 | 611 | > 16.4 | – | –
11 | CCCCCCC(C)(C)c1cc(OC)c2c(c1)OC(C)(C)c1ccc(C(=O)OCc3ccccc3)cc1-2 | > 10000 | > 10000 | – | – | –
12 | CCCC(C)(C)c1cc(O)c2c(c1)OC(C)(C)c1ccc(C)cc1-2 | 42 | 6 | 7 | – | –
13 | CCCCCCC(C)(C)c1ccc2c(c1)OC(C)(C)c1ccc(C(=O)OC)cc1-2 | 558 | 276 | 2 | – | –
14 | CCCCCCC(C)(C)c1cc(O)c2c(c1)OC(C)(C)c1ccc(C)cc1-2 | 1 | – | 0.4 | 2 | 2.24
15 | CCCCCCC(C)(C)c1ccc2c(c1)OC(C)(C)c1ccc(C)cc1-2 | 434 | 167 | 2.6 | – | –
16 | CCCC(C)(C)c1ccc2c(c1)OC(C)(C)c1ccc(CO)cc1-2 | – | 67 | 3 | – | –
17 | CCCCCCC(C)(C)c1cc(OC)c2c(c1)OC(C)(C)c1ccc(C(=O)OCc3ccc4ccccc4c3)cc1-2 | > 10000 | > 10000 | – | – | –
18 | CCCCCCC(C)(C)c1cc(OC)c2c(c1)OC(C)(C)c1ccc(C)cc1-2 | 681 | 286 | 2.4 | – | –
